From ChEMBL document CHEMBL1121388, “Analgesic narcotic antagonists. 2. 8-Alkymorphinan-6-ones” (J Med Chem, 1980)
The source made the active and inactive calls. The calls are words filed in the database; no cut-off is given here.

Experiments:
Mus musculus [1] = assay: The effective dose was measured by using mouse writhing assay after the compound administered subcutaneously.; format: functional; settings: sc
Method in brief: (§1)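 Analgesia in the mouse writhing test induced by acetic acid, with compound given subcutaneously. Salts were dissolved in distilled H₂O; free bases were dissolved by dropwise 1 N HCl and then diluted.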

Rattus norvegicus [2] = assay: The Effective dose was measured by using rat tail flick assay after the compound administered subcutaneously; lethal at the given dose; format: organism-based; settings: in vivo, sc
Method in brief: (§2)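 Agonist activity in the rat heat-stimulus tail-flick test. Drug was given subcutaneously and rats were tested 20 min after dosing. Salts were dissolved in distilled H₂O; free bases were dissolved with dropwise 1 N HCl and then diluted. ED₅₀ or inactivity/lethality recorded at the dose indicated.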

Rattus norvegicus [3] = assay: The Effective dose was measured by using rat tail flick assay after the compound administered intraperitoneally at a dose of 7.7 umol/kg; IA means inactive at the given dose; format: functional, organism-based
Rattus norvegicus [4] = assay: The %change in weight from day 0 to day1 after administering the compound at dose of 40 (mg/kg)/day in rat; format: functional
Method in brief: (§3)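 Rat physical dependence liability study: drug infused at the stated mg/kg/day for 6 days, with saline-infused controls for 6 days. Body weight was recorded daily and expressed as % change from day 0 on days 1–4. Groups of 4–6 rats; values are means ±.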

Rattus norvegicus [5] = assay: The %change in weight from day 0 to day1 after administering the compound at dose of 80 (mg/kg)/day in rat; format: functional; method in brief: as §3
Rattus norvegicus [6] = assay: The %change in weight from day 0 to day 2 after administering the compound at dose of 40 (mg/kg)/day in rat; format: functional; method in brief: as §3
Rattus norvegicus [7] = assay: The %change in weight from day 0 to day 2 after administering the compound at dose of 80 (mg/kg)/day in rat; format: functional; method in brief: as §3
Rattus norvegicus [8] = assay: The %change in weight from day 0 to day 3 after administering the compound at dose of 40 (mg/kg)/day in rat; format: functional; method in brief: as §3
Rattus norvegicus [9] = assay: The %change in weight from day 0 to day 3 after administering the compound at dose of 80 (mg/kg)/day in rat; format: functional; method in brief: as §3
Rattus norvegicus [10] = assay: The %change in weight from day 0 to day 4 after administering the compound at dose of 40 (mg/kg)/day in rat; format: functional; method in brief: as §3
Rattus norvegicus [11] = assay: The %change in weight from day 0 to day 4 after administering the compound at dose of 80 (mg/kg)/day in rat; format: functional; method in brief: as §3
Mus musculus [12] = assay: The Effective dose was measured by using mouse writhing assay after the compound administered subcutaneously at a dose of 75 umol/kg; IA means inactive at the given dose; format: functional, organism-based; method in brief: as §1
Rattus norvegicus [13] = assay: The effective dose was measured by using rat tail flick assay after the compound administered intraperitoneally.; format: functional; settings: ip
Rattus norvegicus [14] = assay: The Effective dose was measured by using rat tail flick assay after the compound administered intraperitoneally at a dose of 9 umol/kg; IA means inactive at the given dose; format: functional, organism-based
Mus musculus [15] = assay: The Effective dose was measured by using mouse writhing assay after the compound administered subcutaneously at a dose of 50 umol/kg; IA means inactive at the given dose; format: functional, organism-based; method in brief: as §1
Rattus norvegicus [16] = assay: The Effective dose was measured by using rat tail flick assay after the compound administered intraperitoneally at a dose of 30 umol/kg; IA means inactive at the given dose; format: functional, organism-based
Rattus norvegicus [17] = assay: The Effective dose was measured by using rat tail flick assay after the compound administered subcutaneously at a dose of 28 umol/kg; IA means inactive at the given dose; format: functional, organism-based; method in brief: as §2
Rattus norvegicus [18] = assay: The Effective dose was measured by using rat tail flick assay after the compound administered intraperitoneally at a dose of 50 umol/kg; IA means inactive at the given dose; format: functional, organism-based

`COc1ccc2c(c1)C13CCN(C)C(C2)[C@H]1[C@H](C)CC(=O)C3` (some centres undefined) showed an ED50 (Mus musculus [1]) of 2.65 µmol/kg and an ED50 (Rattus norvegicus [2]) of 9 µM/kg.

In the case of `CCC1CCCC23CCN(CC4CCC4)C(Cc4ccc(OC)cc42)[C@H]13` (some centres undefined), the ED50 (Mus musculus [1]) is reported as greater than 25 µmol/kg and the ED50 (Rattus norvegicus [3]) is reported as “inactive”.

With `C[C@H]1CC(=O)CC23CCN(CC4CCC4)C(Cc4ccc(O)cc42)[C@H]13.O=C(O)C(O)C(O)C(=O)O` (some centres undefined) the Change (Rattus norvegicus [4]) was 1.2%, the Change (Rattus norvegicus [5]) was 1.7% and the Change (Rattus norvegicus [6]) was 2%. The Change (Rattus norvegicus [7]) was 3.1%, the Change (Rattus norvegicus [8]) was 6.1% and the Change (Rattus norvegicus [9]) was 5.3%. It also gave a Change (Rattus norvegicus [10]) of 9.6% and a Change (Rattus norvegicus [11]) of 9.5%.

In the case of `CC[C@@H]1CC(=O)CC23CCN(CC4CCC4)C(Cc4ccc(OC)cc42)[C@@H]13` (some centres undefined), the ED50 (Mus musculus [12]) is reported as “inactive” and the ED50 (Rattus norvegicus [13]) is reported as greater than 25 µmol/kg.

For `CCC1CCCC23CCN(CC4CCC4)C(Cc4ccc(O)cc42)[C@H]13` (some centres undefined), the ED50 (Mus musculus [1]) was greater than 25 µmol/kg and the ED50 (Rattus norvegicus [14]) was “inactive”.

`CC[C@H]1CC(=O)CC23CCN(CC4CC4)C(Cc4ccc(O)cc42)[C@H]13` (some centres undefined) was tested, and the ED50 (Mus musculus [15]) was “inactive” and the ED50 (Rattus norvegicus [13]) was 4.7 µmol/kg.

In the case of `COc1ccc2c(c1)C13CCN(CC4CCC4)C(C2)[C@H]1CCC(=O)C3` (some centres undefined), the ED50 (Mus musculus [1]) is reported as 20.3 µmol/kg and the ED50 (Rattus norvegicus [16]) is reported as “inactive”.

With `CCC[C@@H]1CC(=O)CC23CCN(C)C(Cc4ccc(OC)cc42)[C@@H]13` (some centres undefined) the ED50 (Mus musculus [1]) was 55 µmol/kg and the ED50 (Rattus norvegicus [17]) was “inactive”.

In the case of `CC[C@H]1CC(=O)CC23CCN(CC4CCC4)C(Cc4ccc(OC)cc42)[C@H]13` (some centres undefined), the ED50 (Mus musculus [1]) is reported as 14.2 µmol/kg and the ED50 (Rattus norvegicus [18]) is reported as “inactive”.
